In ChEMBL document CHEMBL2203249, “Optimization of a small tropomyosin-related kinase B (TrkB) agonist 7,8-dihydroxyflavone active in mouse models of depression” (J Med Chem, 2012):
Activity calls are given as the source filed them. The rule behind the calls is not given here.

Tests used:
[1] = molecular target: BDNF/NT-3 growth factors receptor (Rattus norvegicus) (UniProt Q63604); test: Agonist activity at TrkB receptor in E17 rat embryo primary neurons assessed as TrkB phosphorylation at tyrosine 817 at 500 nM after 15 mins by immunoblotting analysis; assay type: functional
Chain of BDNF/NT-3 growth factors receptor (Rattus norvegicus) (Q63604 whole entry): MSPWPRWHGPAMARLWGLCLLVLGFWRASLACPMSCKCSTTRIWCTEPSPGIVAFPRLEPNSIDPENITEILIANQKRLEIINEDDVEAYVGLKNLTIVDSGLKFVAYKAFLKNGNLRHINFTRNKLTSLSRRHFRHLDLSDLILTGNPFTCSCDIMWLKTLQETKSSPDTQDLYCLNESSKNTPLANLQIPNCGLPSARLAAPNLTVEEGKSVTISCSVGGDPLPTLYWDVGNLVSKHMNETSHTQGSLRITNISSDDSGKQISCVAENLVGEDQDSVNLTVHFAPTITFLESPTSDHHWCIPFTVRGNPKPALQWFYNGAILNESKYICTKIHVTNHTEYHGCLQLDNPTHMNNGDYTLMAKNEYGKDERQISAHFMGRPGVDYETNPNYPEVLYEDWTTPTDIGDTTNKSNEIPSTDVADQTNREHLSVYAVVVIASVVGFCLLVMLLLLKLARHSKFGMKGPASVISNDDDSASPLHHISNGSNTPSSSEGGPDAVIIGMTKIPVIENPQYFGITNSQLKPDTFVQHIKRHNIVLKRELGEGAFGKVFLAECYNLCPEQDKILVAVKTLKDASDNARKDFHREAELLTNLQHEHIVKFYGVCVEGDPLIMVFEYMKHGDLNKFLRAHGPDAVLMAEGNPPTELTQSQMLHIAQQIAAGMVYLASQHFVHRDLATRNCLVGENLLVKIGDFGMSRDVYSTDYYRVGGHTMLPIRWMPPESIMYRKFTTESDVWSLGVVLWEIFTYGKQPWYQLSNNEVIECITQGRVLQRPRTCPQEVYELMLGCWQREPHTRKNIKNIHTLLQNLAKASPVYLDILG
Procedure, shortened: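 Primary cortical cultures from E17 rat embryos were exposed to 500 nM for 15 min. Lysates were immunoblotted for p-TrkB and p-Akt (20 μg per lane). Two replicate experiments.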

[2] = tested on: HepG2; test: Genotoxicity in human HepG2 cells assessed as micronuclei formation at 50 uM after 24 hrs by DAPI staining; assay type: toxicity, cell-based; details: hepg2, 24 h
Procedure, shortened: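 HepG2 cells were exposed to 50 μM for 24 h, with benzo(a)pyrene as positive control. Cells were swollen in hypotonic KCl/NaCl for 10 min at 37°C, fixed in methanol/acetic acid 3:1 and stained with DAPI at 2 μg/ml. Three independent experiments, one-way ANOVA.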

[3] = tested on: HepG2; test: Genotoxicity in human HepG2 cells assessed as induction of DNA lesion at 100 uM after 24 hrs by comet assay; assay type: toxicity, cell-based; details: hepg2, 24 h
Procedure, shortened: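 HepG2 cells were exposed to 100 μM for 24 h, with etoposide as positive control. Cells were embedded in agarose, lysed 2 h at 4°C at pH 10, unwound 40 min in alkali at pH >13 and electrophoresed at 25 V for 30 min at 4°C. After ethidium bromide staining, comet-tail nuclei were counted in >100 cells per field. Three independent experiments, one-way ANOVA.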

[4] = tested on: HepG2; test: Cytotoxicity against human HepG2 cells assessed as cell death upto 100 uM after 24 hrs by LDH assay; assay type: cell-based; details: hepg2, 24 h
Procedure, shortened: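 HepG2 cells were exposed to a range of concentrations up to 100 μM for 24 h, and cytotoxicity was measured by LDH release. n=3.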

[5] = tested on: Mus musculus; test: Agonist activity at TrkB receptor in C57BL/J6 mouse brain assessed as Akt phosphorylation at serine 473 at 1 mg/kg, po after 4 hrs by ELISA; assay type: functional, organism-based; set-up: dose 1 mg/kg
Procedure, shortened: (§1)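 Male C57BL/6 mice, two months old, received a single 1 mg/kg oral dose, with saline controls. Brain was taken at set time points and lysed. Phospho-Akt S473 was measured by sandwich ELISA on 20 μg lysate: overnight capture at 4°C, detection antibody, HRP secondary and TMB, read at 450 minus 650 nm. Two replicate experiments, one-way ANOVA against control.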

[6] = tested on: Mus musculus; test: Agonist activity at TrkB receptor in C57BL/J6 mouse brain assessed as Akt phosphorylation at serine 473 in hippocampus at 1 mg/kg, po after 4 hrs by ELISA; assay type: functional, organism-based; set-up: dose 1 mg/kg; procedure, shortened: as §1
[7] = tested on: Mus musculus; test: Antidepressant activity in C57BL/J6 mouse assessed as reduction of immobility at 5 mg/kg, po administered qd for 21 days recorded in last 4 mins by forced swim test; assay type: functional, organism-based; set-up: dose 5 mg/kg
Procedure, shortened: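 Male C57BL/6J mice, 2–3 months old, were gavaged daily for 21 days with drug (5 or 2.5 mg/kg) or saline and adapted to the test room for 2 days. With no preswim, each mouse was placed for 6 min in a 16-cm cylinder of 24 °C water, 14 cm deep. Immobility in the last 4 min was scored blind and compared by unpaired t-test (n=6 or 8).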

[8] = tested on: Mus musculus; test: Agonist activity at TrkB receptor in C57BL/J6 mouse brain assessed as Akt phosphorylation at serine 473 at 1 mg/kg, po by immunoblotting analysis; assay type: functional, organism-based; set-up: dose 1 mg/kg
Procedure, shortened: (§2)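 Male C57BL/6 mice, two months old, received a single 1 mg/kg oral dose, with saline controls. Brain or hippocampus was collected 4 h later (time-course samples at various times). Homogenates were ultracentrifuged and 40 μg supernatant was immunoblotted for p-TrkB, p-Akt and p-MAPK.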

[9] = tested on: Mus musculus; test: Agonist activity at TrkB receptor in C57BL/J6 mouse brain assessed as TrkB phosphorylation at tyrosine 706 at 1 mg/kg, po by immunoblotting analysis; assay type: functional, organism-based; set-up: dose 1 mg/kg; procedure, shortened: as §2
[10] = tested on: Mus musculus; test: Agonist activity at TrkB receptor in C57BL/J6 mouse brain assessed as TrkB phosphorylation at tyrosine 816 in cortex at 5 mg/kg, po administered qd for 21 days by immunoblotting analysis; assay type: functional, organism-based; set-up: dose 5 mg/kg
[11] = tested on: Mus musculus; test: Agonist activity at TrkA receptor in C57BL/J6 mouse brain assessed as TrkA phosphorylation at tyrosine 794 in cortex at 5 mg/kg, po administered qd for 21 days by immunoblotting analysis; assay type: functional, organism-based; set-up: dose 5 mg/kg
[12] = tested on: Mus musculus; test: Agonist activity at TrkB receptor in C57BL/J6 mouse brain assessed as TrkB phosphorylation at tyrosine 816 in hippocampus at 1 mg/kg, po after 4 hrs by immunoblotting analysis; assay type: functional, organism-based; set-up: dose 1 mg/kg; procedure, shortened: as §2
[13] = tested on: Mus musculus; test: Agonist activity at TrkB receptor in C57BL/J6 mouse brain assessed as Akt phosphorylation at serine 473 at 1 mg/kg, po after 8 hrs by ELISA; assay type: functional, organism-based; set-up: dose 1 mg/kg; procedure, shortened: as §1
[14] = tested on: Mus musculus; test: Agonist activity at TrkB receptor in C57BL/J6 mouse brain assessed as Akt phosphorylation at serine 473 at 1 mg/kg, po after 1 hr by ELISA; assay type: functional, organism-based; set-up: dose 1 mg/kg; procedure, shortened: as §1
[15] = tested on: Mus musculus; test: Elimination half life in mouse at 1 mg/kg, iv by HPLC analysis; assay type: ADME, organism-based; set-up: dose 1 mg/kg, route intravenous; details: in vivo
Procedure, shortened: (§3)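 Mice of 20–30 g, 6–8 weeks old, dosed i.v. or orally. Blood was drawn at 3, 10, 30, 60, 120, 240, 360 and 480 min into lithium-heparin tubes, spun at 2500 × g for 15 min at 4°C within 1 h and stored at −20°C. Plasma was analysed by HPLC, 3 mice per time point. AUC was calculated by the linear/log trapezoidal method.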

[16] = tested on: Mus musculus; test: Agonist activity at TrkB receptor in C57BL/J6 mouse brain assessed as Akt phosphorylation at serine 473 in hippocampus at 1 mg/kg, po after 4 hrs by immunoblotting analysis; assay type: functional, organism-based; set-up: dose 1 mg/kg; procedure, shortened: as §2
[17] = tested on: Mus musculus; test: Agonist activity at TrkB receptor in C57BL/J6 mouse brain assessed as MAPK phosphorylation in hippocampus at 1 mg/kg, po after 4 hrs by immunoblotting analysis; assay type: functional, organism-based; set-up: dose 1 mg/kg; procedure, shortened: as §2
[18] = tested on: Mus musculus; test: Volume of distribution at steady state in mouse at 1 mg/kg, iv by HPLC analysis; assay type: ADME, organism-based; set-up: dose 1 mg/kg, route intravenous; details: in vivo
Procedure, shortened: (§4)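 Mice (20–30 g, 6–8 weeks old) were dosed i.v. or orally. Blood was drawn into lithium-heparin tubes at 3, 10, 30, 60, 120, 240, 360 and 480 min, with 3 mice per time point. Plasma was separated at 2500 × g for 15 min at 4°C within 1 h and stored at −20°C. Samples were analysed by HPLC, and AUC was calculated by the linear/log trapezoidal method.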

[19] = tested on: Mus musculus; test: Volume of distribution in mouse at 1 mg/kg, iv by HPLC analysis; assay type: ADME, organism-based; set-up: dose 1 mg/kg, route intravenous; details: in vivo; procedure, shortened: as §4
[20] = tested on: Mus musculus; test: AUC (infinity) in mouse at 1 mg/kg, iv by HPLC analysis; assay type: ADME, organism-based, Plasma; set-up: time infinity, dose 1 mg/kg, route intravenous; details: in vivo; procedure, shortened: as §3
[21] = tested on: Mus musculus; test: AUC last in mouse at 1 mg/kg, iv by HPLC analysis; assay type: ADME, organism-based, Plasma; set-up: time 0 - last, dose 1 mg/kg, route intravenous; details: in vivo; procedure, shortened: as §3
[22] = tested on: Mus musculus; test: Agonist activity at TrkB receptor in C57BL/J6 mouse brain assessed as Akt phosphorylation at serine 473 at 1 mg/kg, po after 8 hrs by ELISA relative to control; assay type: functional; procedure, shortened: as §1
[23] = tested on: Mus musculus; test: Antidepressant activity in C57BL/J6 mouse assessed as increase in locomotion at 5 mg/kg, po qd for 21 days tested on day 22 by locomotor activity assay; assay type: functional, organism-based; set-up: dose 5 mg/kg
Procedure, shortened: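 Male C57BL/6J mice were gavaged with 5 mg/kg/day or saline vehicle for 21 days. On day 22, ambulation (consecutive photobeam breaks) was recorded in automated chambers for 2 h in 30-min intervals. n=6, two-way ANOVA.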

SMILES | Activity [1] | Activity [6] | Activity [12] | also measured
O=c1cc(-c2ccc(F)cc2)oc2c(O)c(O)ccc12 | inactive |  |  | 
O=c1cc(-c2ccc(N3CCCC3)cc2)oc2c1ccc1nc[nH]c12 |  |  |  | Activity [2]: Non-toxic; Activity [3]: Non-toxic; Activity [4]: Non-toxic
O=c1c(F)c(-c2cccc(O)c2)oc2c(O)c(O)ccc12 | Active | Active | Active | Activity [5]: inactive; Activity [7]: Active; Activity [8]: inactive; Activity [9]: inactive; Activity [10]: Active; Activity [11]: inactive; Activity [13]: inactive; Activity [14]: Active
O=c1c(F)c(-c2ccccc2)oc2c(O)c(O)ccc12 | Active | Active | Active | 
Br.CN(C)c1ccc(-c2cc(=O)c3ccc(O)c(O)c3o2)cc1 | Active | Active | Active | beta t1/2 [15]: 9 min; Activity [16]: Active; Activity [17]: Active; Vdss [18]: 803 mL/kg; Vz [19]: 2117 mL/kg; AUC [20]: 5943 ng·min/mL; AUClast [21]: 5930 ng·min/mL
O=c1cc(-c2ccccc2)oc2c(O)c(O)cc(F)c12 | Active | Active | Active | 
c1ccc2c(c1)cc1ccc3cccc4ccc2c1c34 |  |  |  | Activity [2]: Toxic
O=c1cc(-c2cncnc2)oc2c(O)c(O)ccc12 | Active | Active | Active | 
CN(C)c1ccc(-c2cc(=O)c3c(F)cc(O)c(O)c3o2)cc1 | Active | Active | Active | 
CN(C)c1ccc(-c2cc(=O)c3ccc4nc[nH]c4c3o2)cc1 | Active | Active | Active | Activity [2]: Non-toxic; Activity [7]: Active; Activity [16]: Active; Activity [3]: Toxic; Activity [22]: 250%; Activity ([8]; TDE = time-dependent effect): tde; Activity [17]: Active; Activity ([9]; TDE = time-dependent effect): tde; Activity [10]: Active; Activity [23]: Active; Activity [11]: inactive; Activity [4]: Non-toxic
CN(C)c1cccc(-c2cc(=O)c3ccc(O)c(O)c3o2)c1 | Active | Active | Active | 
O=c1cc(-c2ccccc2)[nH]c2c(O)c(O)ccc12 | inactive | Active | Active | 
O=c1cc(-c2ccc(F)cc2)[nH]c2c(O)c(O)ccc12 | inactive | Active | Active | 
